# Source: PubChem BioAssay (The Scripps Research Institute Molecular Screening Center)
# UHRF1 binding = blocks human UHRF1 binding to methylated DNA; Q96T88; UHRF1 binding to methylated oligo, TR-FRET; inhibition, % at 4.4 µM; 370,000 tested, 0.75% active; in the data active = inhibition above about 21%;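 also: UHRF1 SRA domain binding a hemimethylated CpG hairpin DNA probe; 0% = median of test compound wells and 100% = reference inhibitor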
# Tn6 DDE FP = DD(E)-Tn6 binding inhibition, primary FP screen; P02675; 370,000 tested, 0.21% active; inhibition, % at 8.3 µM; Fibrin DD(E) TRITC-Tn6 fluorescence polarization displacement;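 active = inhibition above a per-campaign cutoff: mean of compounds within control limits plus 3 SD, cut at about 15% in these data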;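 also: 0% = median of all compound wells on the plate and 100% = blocking peptide control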
# Target sequence (P02675 whole entry, looked up): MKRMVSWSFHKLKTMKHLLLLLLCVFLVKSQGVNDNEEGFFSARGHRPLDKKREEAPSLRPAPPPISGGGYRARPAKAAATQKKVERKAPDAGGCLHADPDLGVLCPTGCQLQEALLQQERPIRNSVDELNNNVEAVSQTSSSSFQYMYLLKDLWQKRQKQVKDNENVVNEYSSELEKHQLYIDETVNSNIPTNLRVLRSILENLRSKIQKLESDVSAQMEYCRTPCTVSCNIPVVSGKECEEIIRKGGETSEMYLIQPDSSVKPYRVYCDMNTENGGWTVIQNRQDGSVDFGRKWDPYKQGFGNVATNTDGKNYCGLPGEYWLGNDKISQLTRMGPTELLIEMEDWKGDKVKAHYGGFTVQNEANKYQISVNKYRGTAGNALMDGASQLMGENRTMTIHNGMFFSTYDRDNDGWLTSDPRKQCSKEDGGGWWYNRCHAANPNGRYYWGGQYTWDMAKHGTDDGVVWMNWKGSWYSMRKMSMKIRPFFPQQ
# DDE Tn7 FP inh = disrupts Tn7 cyclic peptide binding to fibrin D-Dimer-E complex; P02675; AID 720508; inhibition, % at 8.3 µM; 370,000 tested, 0.13% active; FP displacement of FITC-Tn7 peptide from fibrin DD(E); 0% = median of compound wells per plate;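 active = inhibition above the mean of compounds falling within the control limits plus 3 SD of them, cut at about 14% in these data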;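 also: 0% = plate median of compound wells and 100% = 10 µM Aha-Tn7 peptide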
#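 Test system: human clot-derived fibrin DD(E) complex / Quantity: 2 µM final DD(E) protein / Incubation: 10 min plus 3 h, room temperature / Measured by: fluorescence polarization / Benchmarks: high control of 10 µM Aha-Tn7 peptide / Replicates: singlicate testing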
# MBD2 inh = inhibitors of human MBD2 binding to methylated oligonucleotide | inhibition, % at 4.4 µM | TR-FRET | 370,000 tested, 0.31% active | AID 686964 | Q9UBB5; in the data active = inhibition above about 13%
# LEDGF integ inh = blocks HIV-1 LEDGF/p75-dependent DNA integration | 370,000 tested, 0.64% active | TR-FRET IN-LEDGF/p75 DNA integration, Eu/Cy5 | inhibition, % at 3.7 µM;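 active = inhibition above the screen-wide mean plus 3 SD, cut at about 13% in these data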;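 also: signal is the Cy5 over europium emission ratio at 671 and 618 nm; 0% = plate median of compound wells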
# TDP2 inh = TDP2 (human) inhibition, absorbance primary screen | AID 720702 | recombinant TDP2, T5PNP hydrolysis, p-nitrophenol absorbance 415 nm | inhibition, % at 12.8 µM | O95551 | 370,000 tested, 0.34% active;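 active = inhibition above the mean of all tested compounds plus 3 SD, set per campaign, cut at about 25% in these data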;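 also: 0% = DMSO with enzyme and 100% = buffer with substrate but no TDP2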
#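 System – recombinant human TDP2 · Amount – 120 nM TDP2 per well · Buffer or medium – Mg2+-containing Tris-HCl buffer, pH 7.5 · Reagent – T5PNP substrate, 5 mM · Dosing – 12.8 µM single point, 1% DMSO · Incubation – 2 h at 37 °C · Measured by – epi absorbance · Read-out basis – percent inhibition · Benchmarks – high control without enzyme, low control DMSO plus TDP2 · Repeats – singlicate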
# TDP2 confirm = human TDP2 inhibition, confirmation | shares compounds with TDP2 inh | inhibition, % at 12.8 µM | AID 743263 | recombinant human TDP2, absorbance read-out | 1,100 tested, 22% active; in the data active = inhibition above about 25%;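 also: 0% = vehicle with enzyme and 100% = no enzyme buffer only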
# IN multimer up = counter-screen for LEDGF/p75 integration inhibitors: HIV-1 integrase multimerization activators; activation, % at 7.7 µM; 2,000 tested, 17% active; shares compounds with LEDGF integ inh; TR-FRET HIV-1 integrase multimerization, biochemical; in the data active = activation above about 8.9%
# TRFRET interf = TR-FRET optical interference, LEDGF/p75 integration counter-screen; shares compounds with LEDGF integ inh; TR-FRET optical interference counterscreen, HIV-1 IN multimerization; inhibition, % at 7.7 µM; 2,000 tested, under 10 active; AID 1053135;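 active = inhibition above the mean over all tested compounds plus 3 SD, which no compound reached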;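 also: 0% = integrase with antibodies and DMSO and 100% = antibodies without integrase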
# LEDGF integ conf = LEDGF/p75-dependent HIV-1 integration inhibition, confirmation; inhibition, % at 3.7 µM; 2,000 tested, 36% active; shares compounds with LEDGF integ inh; TR-FRET LEDGF/p75-dependent HIV-1 integration, biochemical; in the data active = inhibition above about 14%
# * marks the source's active call; other numbers are inactive results; nt = no result shown. The list is not random: actives were taken first. Their share in the collection is about 1.9%.
SMILES,UHRF1 binding,Tn6 DDE FP,DDE Tn7 FP inh,MBD2 inh,LEDGF integ inh,TDP2 inh,IN multimer up,TRFRET interf,LEDGF integ conf,others
CCCCn1c(NS(=O)(=O)c2ccccc2)c(C(=O)OCC)c2nc3ccccc3nc21,12.0,-8.1,-6.3,7.2,30.7*,88.3*,0.3,-1.1,65.9*,TDP2 confirm=83.4*
CC(C)N=C(NC(C)C)N1CC1,-1.9,-6.7,-2.8,-2.2,4.2,-4.1,nt,nt,nt,
C=CCN1C[C@H](C)N(C(c2ccc(C(=O)N(CC)CC)cc2)c2cccc(OC)c2)CC1C (stereo partly drawn),-2.2,5.8,-6.5,-1.0,1.1,-3.4,nt,nt,nt,
O=C1NC(=O)C(=Cc2ccccc2[N+](=O)[O-])C(=O)N1,-8.3,-4.1,-1.7,-3.7,0.0,6.3,nt,nt,nt,
O=C(COc1ccccc1)N1CCN(C/C=C/c2ccccc2)CC1,-2.9,5.9,7.1,4.3,-3.8,-9.3,nt,nt,nt,
CC(C)c1ccc(N2C(=O)NC(=O)/C(=C/C=C/c3ccco3)C2=O)cc1,1.8,2.3,-12.0,-0.2,23.6*,2.9,3.2,-11.7,26.7*,
N#Cc1ccc(NC(=S)N2Cc3ccccc3-n3nncc3C2)cc1,0.3,2.2,1.2,-0.7,1.7,9.8,nt,nt,nt,
COCCCn1c(N)c(C(=O)NCc2ccco2)c2nc3ccccc3nc21,16.0,2.9,-5.3,12.7,33.3*,92.3*,-4.3,15.7,51.8*,TDP2 confirm=15.3
O=C(CF)N(O)c1ccc(C=Cc2ccccc2)cc1,2.3,-2.1,-1.6,4.2,23.7*,0.8,0.4,-1.4,-5.3,
CCC(C)NC(=O)c1c(N)n(CC2CCCO2)c2nc3ccccc3nc12 (stereo not drawn),11.8,-7.1,-5.3,4.4,19.2*,62.3*,-0.4,1.2,-0.6,TDP2 confirm=-0.8
CC(C)c1ccc(N2C(=O)CC(=O)NC2=O)cc1,3.7,5.4,-2.1,3.8,-3.5,-5.0,nt,nt,nt,
Cc1cc(C)cc(N2C(=O)NC(=O)/C(=C\C=C\c3ccco3)C2=O)c1,15.2,-3.7,-8.0,-0.4,34.5*,6.8,-0.6,3.2,29.3*,
CC(C)(C)OC(=O)c1c(N)n(Cc2ccco2)c2nc3ccccc3nc12,10.3,1.9,-2.2,-6.7,35.4*,66.9*,1.6,-5.4,-5.5,TDP2 confirm=-4.0
Cc1cc(C)c(C)c(C(O)(C(=O)O)c2ccccc2)c1 (stereo not drawn),-0.4,-4.8,-0.6,2.4,2.0,-11.6,nt,nt,nt,
CCCCn1c(NC(=O)c2ccc(Br)o2)c(C(=O)OCC)c2nc3ccccc3nc21,4.4,1.6,4.2,-3.9,17.0*,64.7*,-0.8,2.8,68.8*,TDP2 confirm=72.7*
C=C1[C@H]2CC[C@H]3[C@]4(C)C[C@H](O[C@@H]5OC(CO)[C@@H](OSOOO)[C@H](OS(=O)(=O)O)[C@H]5OC(=O)CC(C)C)C[C@@H](C(=O)O)[C@H]4CC[C@]3(C2)[C@H]1O (stereo partly drawn),2.9,-1.7,-1.6,-7.4,14.3*,-14.5,-2.1,10.7,14.9*,
Cc1ccc(N2C(=O)NC(=O)/C(=C/C=C/c3ccco3)C2=O)cc1,10.2,2.7,-2.3,-2.9,35.2*,7.1,-0.9,4.6,24.3*,
O=C1NC(=O)N(c2ccccc2)C(=O)/C1=C\C=C\c1ccccc1,5.4,2.6,2.0,7.0,0.1,1.9,nt,nt,nt,
COc1ccc(C[C@@H]2c3cc(O)c(OC)cc3CCN2C)cc1O,-1.5,-7.1,-2.6,-0.1,-0.3,14.1,nt,nt,nt,
O=C1NC(=O)N(Cc2ccc(F)cc2)C(=O)/C1=C\C=C\c1ccco1,5.0,7.9,-3.6,-4.1,29.6*,2.1,3.0,-11.1,19.9*,
COc1cc2c(cc1O)[C@@H]1Cc3ccc(OC)c(O)c3CN1CC2,5.8,-5.8,1.2,-1.8,38.2*,53.6*,5.6,-20.0,44.5*,TDP2 confirm=37.8*
C=C1C(=O)OC2CCN3CC=C(COC(=O)C(C)(O)C4(CO4)C1C)C23 (stereo not drawn),41.2*,3.8,-5.0,9.2,37.1*,-11.7,-0.2,0.9,-3.1,
CC1=NN(c2ccccc2)C(=O)C1/C=C1\C(=O)NC(=O)N(c2cc(C)cc(C)c2)C1=O (stereo not drawn),-4.8,4.8,-3.5,-7.7,5.0,19.7,nt,nt,nt,
CCOC(=O)c1c(N)n(CCN2CCCCC2)c2nc3ccccc3nc12,-5.3,-4.6,9.3,-2.5,-2.5,4.7,nt,nt,nt,
CCC(C)NC(=O)c1c(N)n(CCCOC)c2nc3ccccc3nc12 (stereo not drawn),10.4,-3.2,-2.7,13.1,39.0*,67.4*,8.0,-25.0,13.8*,TDP2 confirm=17.0
SMILES,UHRF1 binding,Tn6 DDE FP,DDE Tn7 FP inh,MBD2 inh,LEDGF integ inh,TDP2 inh,IN multimer up,TRFRET interf,LEDGF integ conf,others
Cn1cccc1/C=C1/C(=O)NC(=O)N(Cc2ccc(F)cc2)C1=O,20.0,2.3,-0.5,-0.9,0.7,1.8,nt,nt,nt,
N#Cc1ccc2nc(-c3ccc(CN4CCC(n5nnc6ccccc65)CC4)cc3)c(-c3ccccc3)nc2c1,1.2,-6.8,0.7,4.8,-4.8,5.5,nt,nt,nt,
COc1ccc(-c2ccc3c(c2)CN(c2cccc(Cl)c2)Cc2cnnn2-3)cc1,25.1*,-9.8,-11.0,11.4,73.4*,-8.7,-1.1,5.3,13.7*,
CCC(c1nnnn1C1CCCC1)N1CCC2(CC1)C(=O)NCN2c1ccccc1 (stereo not drawn),0.9,7.4,7.5,1.6,-2.0,7.8,nt,nt,nt,
CCc1ccc(N2C(=O)NC(=O)/C(=C\C=C\c3ccco3)C2=O)cc1,9.6,-1.7,-3.0,1.5,34.9*,5.1,0.3,-1.3,39.7*,
COCCNC(=O)c1c(N)n(Cc2ccco2)c2nc3ccccc3nc12,-13.0,-6.9,-7.1,-4.3,3.3,7.4,nt,nt,nt,
Cc1cc(/C=C2/C(=O)NC(=O)N(Cc3ccco3)C2=O)c(C)n1-c1ccccc1O,8.6,-6.4,-2.6,-6.1,25.7*,-11.2,0.6,-3.1,-3.5,
O=C1NC(=O)C(=Cc2cc3c(cc2[N+](=O)[O-])OCO3)C(=O)N1,-4.5,0.4,-4.0,-7.3,20.7*,17.1,7.0,-24.6,0.0,
S=C(NCCc1ccccc1)N1Cc2cc(N3CCCCC3)ccc2-n2nncc2C1,-1.4,-2.7,0.2,-0.8,0.4,-1.1,nt,nt,nt,
